This is a sample that favours compounds with a hit; in the whole collection about 5.8% have one here.
GASC1 inh = KDM4C (human) demethylase inhibition | Q9H3R0 | GST-KDM4C 2-372, H3K9me3 peptide, LANCE TR-FRET | inhibition, % at 12.5 µM | 96,000 compounds, 0.15% hits | AID 720574;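 active = mean replicate inhibition above about 25%, with at least 55% of replicates also reaching it, limit read from the data, passing the limit was not always enough; inconclusive = only one of those two conditions met; inactive = neither condition met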
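material = GST-tagged GASC-1 (JMJD2C) catalytic fragment, aa 2-372 | amount = enzyme final amount 10 nM | medium = HEPES buffer, pH 7.5, plus ascorbate | also added = H3K9me3 peptide substrate, Fe(II), 2-oxoglutarate | dosing = single dose | times = 30 min demethylation and 1 h detection at room temperature | detection = LANCE TR-FRET | read-out basis = Fall in 671/618 emission ratio as inhibition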
IDH1 R132H inh = blocks human IDH1 R132H reductase activity. inhibition, % at 10 µM. diaphorase/resazurin fluorescence, 60 min. 70,000 compounds, 0.18% hits; in the data active = inhibition above about 34%; inconclusive = no clear call, values can overlap the other calls; inactive = below about 11%;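 note: 0% = DMSO and 100% = no enzyme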
Target sequence (O75874 whole entry R132H): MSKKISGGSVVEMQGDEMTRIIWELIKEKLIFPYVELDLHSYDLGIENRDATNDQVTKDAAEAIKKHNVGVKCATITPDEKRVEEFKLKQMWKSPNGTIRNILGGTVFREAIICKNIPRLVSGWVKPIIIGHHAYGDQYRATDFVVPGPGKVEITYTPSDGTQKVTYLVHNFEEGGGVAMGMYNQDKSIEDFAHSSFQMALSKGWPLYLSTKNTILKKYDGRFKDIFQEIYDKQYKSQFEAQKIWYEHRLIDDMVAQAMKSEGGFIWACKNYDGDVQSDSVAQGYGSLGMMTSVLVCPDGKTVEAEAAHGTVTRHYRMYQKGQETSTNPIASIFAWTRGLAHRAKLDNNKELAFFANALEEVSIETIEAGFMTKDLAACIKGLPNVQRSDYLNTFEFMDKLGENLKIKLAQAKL
T cruzi growth-1 = blocks T. cruzi growth in NIH3T3 culture | T. cruzi beta-gal in NIH3T3, GalScreen luminescence, 90 h | inhibition, % at 8.34 µM | 77,000 compounds, 5.9% hits | AID 624255;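 active = mean inhibition above about 93%, with at least 55% of replicates each passing it, limit read from the data, passing the limit was not always enough; inconclusive = only one of those two conditions holds; inactive = neither condition holds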
Pf Dd2 inh = P. falciparum Dd2 growth inhibition | SYBR Green, 72 h; stronger effect = lower value | activity change, % at 10 µM | 94,000 compounds, 2.3% hits | AID 1159554; in the data active = activity change below about -80%; inconclusive = no clear call, values can overlap the other calls
T cruzi growth-2 = Trypanosoma cruzi proliferation inhibition; AID 651739; T. cruzi beta-gal in NIH3T3, GalScreen luminescence, 90 h; shares compounds with T cruzi growth-1; inhibition, % at 8.35 µM; 5,600 compounds, 72% hits;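 active = mean replicate inhibition above about 95% and at least 55% of replicates individually reaching it, limit read from the data; inconclusive = only one of the two criteria is met; inactive = neither criterion is met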
T cruzi growth-3 = blocks T. cruzi growth in NIH3T3 host cells | shares compounds with T cruzi growth-1 | T. cruzi beta-gal in NIH3T3, GalScreen luminescence, 90 h | inhibition, % at 2.09 µM | 5,600 compounds, 21% hits | AID 651740;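 active = mean inhibition above about 95%, with at least 55% of replicates also reaching it, limit read from the data; inconclusive = meets just one of the two conditions; inactive = meets neither condition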;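 note: plate controls were neutral control median for no effect and positive control median for full effect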
NIH3T3 tox = kills mouse NIH/3T3 fibroblasts | shares compounds with T cruzi growth-1 | NIH/3T3 viability, CellTiter-Glo ATP luminescence, 90 h | cytotoxicity (signal decrease), % at 8.35 µM | 5,600 compounds, 14% hits | AID 651742;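 active = mean signal decrease across replicates above about 35% based on untreated-well scatter, with enough replicates individually passing, limit read from the data; inconclusive = no rule stated though some were filed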;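 note: 0% = median of neutral control wells and 100% = median of positive control wells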
NIH3T3 tox 2 = kills mouse NIH/3T3 fibroblasts; shares compounds with T cruzi growth-1; NIH/3T3 viability, CellTiter-Glo ATP luminescence, 90 h; inhibition, % at 24.9 µM; 5,600 compounds, 56% hits;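 active = mean loss of cell viability signal at or above a set limit, and enough replicates individually reaching it; inconclusive = meets only the mean limit or only the replicate share; inactive = meets neither condition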;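 note: 0% = median of neutral control wells and 100% = median of positive control wells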
The depositor's hits bear a star; ? = inconclusive; nt = no result given.

SMILES | GASC1 inh | IDH1 R132H inh | T cruzi growth-1 | Pf Dd2 inh | T cruzi growth-2 | T cruzi growth-3 | NIH3T3 tox | NIH3T3 tox 2
C[C@@H]1CN([C@@H](C)CO)C(=O)c2cc(NC(=O)Nc3ccc(F)cc3)ccc2O[C@@H](C)CCCCO[C@H]1CN(C)S(=O)(=O)c1ccccc1 | 0 | nt | 106* | -73 | 112* | -49 | 14 | 5
C[C@@H]1CCCCO[C@H](CN(C)Cc2ccc(Cl)c(Cl)c2)[C@H](C)CN([C@@H](C)CO)C(=O)c2cc(NC(=O)Nc3ccc(C(F)(F)F)cc3)ccc2O1 | 1 | 0 | 60 | ? | nt | nt | nt | nt
Cc1ccccc1-c1ccc(C2[C@H]3CNC[C@@H]2N3C(=O)Nc2ccc(F)cc2)cc1 (stereo partly specified) | 0 | nt | nt | 2 | nt | nt | nt | nt
C[C@@H]1CN([C@H](C)CO)C(=O)c2cccc(NC(=O)C3CC3)c2O[C@H]1CN(C)Cc1ccc(C(=O)Nc2ccccc2N)cc1 | 2 | nt | 102* | -46 | 110* | 93 | 6 | 30*
C[C@H](CO)N1C[C@H](C)[C@@H](CN(C)C(=O)CN(C)C)Oc2cc(C#CCC3CCCC3)ccc2S1(=O)=O | 2 | 2 | 122 | -71 | nt | nt | nt | nt
C[C@H]1CCCCO[C@@H](CN(C)Cc2ccccc2)[C@@H](C)CN([C@@H](C)CO)C(=O)c2cc(NC(=O)NC3CCCCC3)ccc2O1 | 2 | 5 | -116 | -55 | nt | nt | nt | nt
CC(C)C#Cc1ccc2c(c1)O[C@@H](CN(C)Cc1cccnc1)[C@@H](C)CN([C@H](C)CO)S2(=O)=O | 0 | nt | ? | -21 | 99* | 79 | 25 | 23
CNC[C@H]1Oc2cc(C#C[C@@H](C)O)ccc2S(=O)(=O)N([C@@H](C)CO)C[C@@H]1C | -1 | -1 | 24 | -65 | nt | nt | nt | nt
N#Cc1ccc(-c2ccc3c(c2)[C@H]2[C@H](CCN2C(=O)C2CC2)[C@@H](CO)N3)cc1 | ? | nt | 105* | 16 | ? | 70 | -2 | 32*
COc1ccc2c3c([nH]c2c1)[C@H](CO)N(C(=O)Nc1ccc(F)cc1)CC31CN(Cc2cc(F)ccc2F)C1 | -2 | nt | nt | -75 | nt | nt | nt | nt
COc1cccc(S(=O)(=O)N(C)C[C@@H]2OCc3ccccc3-c3ccccc3C(=O)N([C@@H](C)CO)C[C@@H]2C)c1 | 0 | nt | 105* | -66 | 30 | -1 | -4 | 8
C[C@H](CO)N1C[C@H](C)[C@H](CN(C)C(=O)c2cccnc2)Oc2cc(C#CC3CC3)ccc2S1(=O)=O | 2 | 0 | 5 | -13 | nt | nt | nt | nt
C[C@H](CO)N1C[C@H](C)[C@H](CN(C)Cc2ccc(-c3ccccc3)cc2)Oc2ccc(NC(=O)CCC(F)(F)F)cc2CC1=O | 0 | -7 | 82 | 1 | nt | nt | nt | nt
C[C@@H](O)C#Cc1ccc([C@H]2[C@H]3CN(S(=O)(=O)Cc4ccccc4)CCCCN3[C@H]2CO)cc1 | 0 | nt | 44 | -9 | nt | nt | nt | nt
C[C@H]1CN([C@@H](C)CO)S(=O)(=O)c2ccc(-c3ccncc3)cc2O[C@H]1CN(C)C(=O)Nc1ccc(F)cc1 | 0 | 1 | 92 | -25 | nt | nt | nt | nt
CCN(CC)c1ccc(/C=N/NC(=O)c2cccc(C(=O)NO)c2)c(O)c1 | nt | 0 | nt | nt | nt | nt | nt | nt
COc1ccc(-c2ccc3c(c2)[C@H]2[C@H](CCN2C(=O)c2ccc4c(c2)OCO4)[C@H](CO)N3C)cc1 | 0 | nt | 92 | -50 | nt | nt | nt | nt
COCC(=O)N1CC[C@@H]2[C@H]1c1cc(-c3ccc(OC)cc3)ccc1N(C)[C@H]2CO | 4 | nt | 32 | 20 | nt | nt | nt | nt
O=C(Nc1ccccc1)N1CCCCN2[C@H](C1)[C@H](c1ccc(C#CC3CC3)cc1)[C@@H]2CO | 0 | nt | 54 | -58 | nt | nt | nt | nt
C[C@H](CO)N1C[C@H](C)[C@H](CN(C)Cc2ccc(C(=O)Nc3ccccc3N)cc2)Oc2c(NS(=O)(=O)c3cccs3)cccc2C1=O | 1 | nt | 107* | -63 | 99* | 84 | 3 | 26*
COc1ccccc1-c1ccc([C@@H]2[C@@H](CO)N3CCCCN(C(=O)CN4CCOCC4)C[C@@H]23)cc1 | 1 | nt | 114* | -21 | 39 | -29 | 3 | 26*
C[C@H](CO)N1C[C@H](C)[C@H](CN(C)Cc2cncnc2)Oc2cc(C3=CCCCC3)ccc2S1(=O)=O | 1 | 0 | 50 | -3 | nt | nt | nt | nt

Screening results (PubChem BioAssay)
